# Legend:
# [1] = Displacement of [3H]-flunitrazepam from CBR in Wistar rat cerebral cortex membranes after 2 hrs by scintillation counting analysis; assay type: cell membranes, Membrane
# Summary of the method: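 Male Wistar rat cerebral cortex homogenized in ice-cold PBS pH 7.4 (5.0 mg/mL protein). Incubated with 0.6 nM [3H]flunitrazepam (final) and ligand at 10⁻⁵ to 10⁻⁷ M for 2 h at 25 °C. Reaction stopped by filtration onto PEI-presoaked filters, then scintillation counting of bound activity.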
# [2] = Lipophilicity, log P of the compound at pH 7.5 by reversed phase HPLC analysis; assay type: physicochemical; settings: buffer
# Summary of the method: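 Retention times were set relative to catechol and calibrated against standards of known log P using a polynomial log P vs log RRT curve. Injections were done in triplicate and averaged.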
# Translocator protein = Translocator protein (Rattus norvegicus, UniProt P16257); assay: Displacement of [3H]-PK 11195 from TSPO in rat C6 cell lysates after 2 hrs by scintillation counting analysis; assay type: cell-free
# Summary of the method: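 Rat C6 glioma cells washed in PBS and freeze-thawed three times in HEPES/mannitol/sucrose lysis buffer with protease inhibitors and MgCl2, pH 7.4 (lysate 0.5 mg/mL). Reaction stopped by filtration onto PEI-presoaked filters, then scintillation counting.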
# Rattus norvegicus [3] = organism: Rattus norvegicus; assay: Biodistribution in Wistar rat skull at 1.0 to 1.5 mCi after 60 mins by NaI well counting analysis; assay type: ADME, organism-based; settings: in vivo, 1 h
# Summary of the method: (§1)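 Radiotracer given to rats; 14 tissues plus urine taken 60 min after a 1.0–1.5 mCi injection. Each sample weighed and its radioactivity counted in a NaI well counter. %ID/g derived from weight and radioactivity.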
# Brain [4] = assay: Biodistribution in Wistar rat brain at 1.0 to 1.5 mCi after 60 mins by NaI well counting analysis; assay type: ADME, organism-based; settings: in vivo, 1 h; summary of the method: as §1
# Testes = assay: Biodistribution in Wistar rat testes at 1.0 to 1.5 mCi after 60 mins by NaI well counting analysis; assay type: ADME, organism-based, Testis; settings: in vivo, 1 h; summary of the method: as §1
# Rattus norvegicus [5] = organism: Rattus norvegicus; assay: Biodistribution in Wistar rat stomach at 1.0 to 1.5 mCi after 60 mins by NaI well counting analysis; assay type: ADME, organism-based; settings: in vivo, 1 h; summary of the method: as §1
# Rattus norvegicus [6] = organism: Rattus norvegicus; assay: Biodistribution in Wistar rat small bowel at 1.0 to 1.5 mCi after 60 mins by NaI well counting analysis; assay type: ADME, organism-based, Small intestine; settings: in vivo, 1 h; summary of the method: as §1
# Colon = assay: Biodistribution in Wistar rat colon at 1.0 to 1.5 mCi after 60 mins by NaI well counting analysis; assay type: ADME, organism-based; settings: in vivo, 1 h; summary of the method: as §1
# Liver [7] = assay: Biodistribution in Wistar rat liver at 1.0 to 1.5 mCi after 60 mins by NaI well counting analysis; assay type: ADME, organism-based; settings: in vivo, 1 h; summary of the method: as §1
# Lung [8] = assay: Biodistribution in Wistar rat lung at 1.0 to 1.5 mCi after 60 mins by NaI well counting analysis; assay type: ADME, organism-based; settings: in vivo, 1 h; summary of the method: as §1
# Heart [9] = assay: Biodistribution in Wistar rat heart at 1.0 to 1.5 mCi after 60 mins by NaI well counting analysis; assay type: ADME, organism-based; settings: in vivo, 1 h; summary of the method: as §1
# Kidney [10] = assay: Biodistribution in Wistar rat kidney at 1.0 to 1.5 mCi after 60 mins by NaI well counting analysis; assay type: ADME, organism-based; settings: in vivo, 1 h; summary of the method: as §1
# Spleen [11] = assay: Biodistribution in Wistar rat spleen at 1.0 to 1.5 mCi after 60 mins by NaI well counting analysis; assay type: ADME, organism-based; settings: in vivo, 1 h; summary of the method: as §1
# Rattus norvegicus [12] = organism: Rattus norvegicus; assay: Stability in C6 cells bearing Wistar rat plasma at 1.5 mCi after 90 mins by radio-HPLC analysis; assay type: ADME, organism-based; settings: c6, 1.5 h
# Summary of the method: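 Arterial blood (200 μL) drawn at 2, 12, 30, 60 and 90 min after 1.5 mCi radiotracer. Plasma extracted with acetonitrile/water 7/1 and centrifuged. Supernatant run on reversed-phase radio-HPLC with 0.1 M ammonium acetate pH 10/acetonitrile (30/70).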
# [13] = Ratio of total distribution volume in C6 cells bearing Wistar rat tumor to total distribution volume in C6 cells bearing Wistar rat brain; assay type: ADME, cell-based
# [14] = Drug uptake in iv dosed C6 cells bearing Wistar rat tongue after 90 mins by PET imaging analysis; assay type: ADME, organism-based; settings: in vivo, 1.5 h
# Summary of the method: (§2)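 Male Wistar rats stereotactically inoculated in the right hemisphere with 1.0×10^5 C6 glioma cells two weeks before imaging, with venous and arterial catheters placed. Tumors confirmed by 4.7-T MRI. PET/CT followed within 24 h, with tracer given via jugular catheter during the scan.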
# Brain [15] = assay: Drug uptake in iv dosed C6 cells bearing Wistar rat brain after 90 mins by PET imaging analysis; assay type: ADME, organism-based; settings: in vivo, 1.5 h; summary of the method: as §2
# [16] = Drug uptake in iv dosed C6 cells bearing Wistar rat olfactory epithelium after 90 mins by PET imaging analysis; assay type: ADME, organism-based; settings: in vivo, 1.5 h; summary of the method: as §2
# Harderian gland = assay: Drug uptake in iv dosed C6 cells bearing Wistar rat harderian glands after 90 mins by PET imaging analysis; assay type: ADME, organism-based; settings: in vivo, 1.5 h; summary of the method: as §2
# [17] = Drug uptake in iv dosed C6 cells bearing Wistar rat tumor after 90 mins by PET imaging analysis; assay type: ADME, organism-based, Neoplasm; settings: in vivo, 1.5 h; summary of the method: as §2
# [18] = Drug excretion in Wistar rat urine at 1.0 to 1.5 mCi after 90 mins by NaI well counting analysis in presence of 2-(5,7-diethyl-2-(4-(2-fluoroethoxy)phenyl)pyrazolo[1,5-a]-pyrimidin-3-yl)-N,N-diethylacetamide; assay type: ADME, tissue-based; settings: in vivo, 1.5 h
# Summary of the method: (§3)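 Rats received 1.0–1.5 mCi radiotracer. Unlabelled analog (10 mg/kg) was injected 30 min after tracer as a displacement challenge. Tissues taken and counted in a NaI well counter. %ID/g derived from sample weight and radioactivity.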
# Liver [19] = assay: Drug uptake in Wistar rat liver at 1.0 to 1.5 mCi after 90 mins by NaI well counting analysis in presence of 2-(5,7-diethyl-2-(4-(2-fluoroethoxy)phenyl)pyrazolo[1,5-a]-pyrimidin-3-yl)-N,N-diethylacetamide; assay type: ADME, tissue-based; settings: in vivo, 1.5 h; summary of the method: as §3
# Muscle tissue = assay: Drug uptake in Wistar rat muscle at 1.0 to 1.5 mCi after 90 mins by NaI well counting analysis in presence of 2-(5,7-diethyl-2-(4-(2-fluoroethoxy)phenyl)pyrazolo[1,5-a]-pyrimidin-3-yl)-N,N-diethylacetamide; assay type: ADME, tissue-based; settings: in vivo, 1.5 h; summary of the method: as §3
# Lung [20] = assay: Drug uptake in Wistar rat lung at 1.0 to 1.5 mCi after 90 mins by NaI well counting analysis in presence of 2-(5,7-diethyl-2-(4-(2-fluoroethoxy)phenyl)pyrazolo[1,5-a]-pyrimidin-3-yl)-N,N-diethylacetamide; assay type: ADME, tissue-based; settings: in vivo, 1.5 h; summary of the method: as §3
# Kidney [21] = assay: Drug uptake in Wistar rat kidney at 1.0 to 1.5 mCi after 90 mins by NaI well counting analysis in presence of 2-(5,7-diethyl-2-(4-(2-fluoroethoxy)phenyl)pyrazolo[1,5-a]-pyrimidin-3-yl)-N,N-diethylacetamide; assay type: ADME, tissue-based; settings: in vivo, 1.5 h; summary of the method: as §3
# Heart [22] = assay: Drug uptake in Wistar rat heart at 1.0 to 1.5 mCi after 90 mins by NaI well counting analysis in presence of 2-(5,7-diethyl-2-(4-(2-fluoroethoxy)phenyl)pyrazolo[1,5-a]-pyrimidin-3-yl)-N,N-diethylacetamide; assay type: ADME, tissue-based; settings: in vivo, 1.5 h; summary of the method: as §3
# Spleen [23] = assay: Drug uptake in Wistar rat spleen at 1.0 to 1.5 mCi after 90 mins by NaI well counting analysis in presence of 2-(5,7-diethyl-2-(4-(2-fluoroethoxy)phenyl)pyrazolo[1,5-a]-pyrimidin-3-yl)-N,N-diethylacetamide; assay type: ADME, tissue-based; settings: in vivo, 1.5 h; summary of the method: as §3
# Rattus norvegicus [24] = organism: Rattus norvegicus; assay: Biodistribution in Wistar rat whole blood at 1.0 to 1.5 mCi after 60 mins by NaI well counting analysis; assay type: ADME, organism-based; settings: in vivo, 1 h; summary of the method: as §1
# Rattus norvegicus [25] = organism: Rattus norvegicus; assay: Biodistribution in Wistar rat skeletal muscle at 1.0 to 1.5 mCi after 60 mins by NaI well counting analysis; assay type: ADME, organism-based, Muscle tissue; settings: in vivo, 1 h; summary of the method: as §1
# [26] = Drug metabolism in Wistar rat plasma at 130 to 200 MBq, iv after 12 mins by radio-HPLC analysis; assay type: ADME, organism-based; settings: read-out: Drug metabolism
# Translocator protein, sequence (P16257 whole entry, looked up): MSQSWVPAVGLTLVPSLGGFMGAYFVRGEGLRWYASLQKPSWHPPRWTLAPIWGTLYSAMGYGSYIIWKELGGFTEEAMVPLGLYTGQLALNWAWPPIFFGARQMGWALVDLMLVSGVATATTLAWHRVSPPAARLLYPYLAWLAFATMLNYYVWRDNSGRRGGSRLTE
structure (smiles),measurement,setting,value
CCc1cc(CC)n2nc(-c3ccc(OCCF)cc3)c(CC(=O)N(CC)CC)c2n1,Ki,[1],> 10000 nM
same,logP,[2],2.5
same,Ki,Translocator protein,0.27 nM
CCc1c(C)nc2c(CC(=O)N(CC)CC)c(-c3ccc(OCCF)cc3)nn2c1C,logP,[2],2.53
same,Ki,Translocator protein,277 nM
CCc1c(C)nc2c(CC(=O)N(CC)CC)c(-c3ccc(OC)cc3)nn2c1C,logP,[2],2.78
same,Ki,Translocator protein,157 nM
CCN(CC)C(=O)Cc1c(-c2ccc(OC)cc2)nn2c(C)cc(C)nc12,logP,[2],2.4
CCc1cc(CC)n2nc(-c3ccc(OC)cc3)c(CC(=O)N(CC)CC)c2n1,logP,[2],2.84
same,Ki,Translocator protein,0.18 nM
CCN(CC)C(=O)Cc1c(-c2ccc(OC)cc2)nn2c(C)c(C)c(C)nc12,logP,[2],2.45
same,Ki,Translocator protein,93.7 nM
CCc1cc(CC)n2nc(-c3ccc(OCC[18F])cc3)c(CC(=O)N(CC)CC)c2n1,Drug uptake,Rattus norvegicus [3],Active
same,Drug uptake,Brain [4],Active
same,Drug uptake,Testes,Active
same,Drug uptake,Rattus norvegicus [5],Active
same,Drug uptake,Rattus norvegicus [6],Active
same,Drug uptake,Colon,Active
same,Drug uptake,Liver [7],Active
same,Drug uptake,Lung [8],Active
same,Drug uptake,Heart [9],Active
same,Drug uptake,Kidney [10],Active
same,Drug uptake,Spleen [11],Active
same,Stability,Rattus norvegicus [12],Stable
same,Ratio,[13],6
same,Drug uptake,[14],Active
same,Drug uptake,Brain [15],Active
same,Drug uptake,[16],Active
same,Drug uptake,Harderian gland,Active
same,Drug uptake,[17],Active
same,Drug excretion,[18],Active
same,Drug uptake,Liver [19],Active
same,Drug uptake,Muscle tissue,Active
same,Drug uptake,Lung [20],Not Active
same,Drug uptake,Kidney [21],Not Active
same,Drug uptake,Heart [22],Not Active
same,Drug uptake,Spleen [23],Not Active
same,Ct,Rattus norvegicus [24],Not Active
same,Drug uptake,Rattus norvegicus [25],Active
CCN(CC)C(=O)Cc1c(-c2ccc(OC)cc2)nn2c(C)c(Cl)c(C)nc12,logP,[2],2.99
same,Ki,Translocator protein,55.4 nM
CCN(CC)C(=O)Cc1c(-c2ccc(OCCF)cc2)nn2c(C)cc(C)nc12 [DPA-714],logP,[2],2.12
CCN(CC)C(=O)Cc1c(-c2ccc(OCCF)cc2)nn2c(C(C)C)cc(C(C)C)nc12,logP,[2],2.73
same,Ki,Translocator protein,> 500 nM
CCN(CC)C(=O)Cc1c(-c2ccc(OCCF)cc2)nn2c(C)c(Cl)c(C)nc12,logP,[2],2.55
same,Ki,Translocator protein,67.9 nM
CCN(CC)C(=O)Cc1c(-c2ccc(OC)cc2)nn2c(C(C)C)cc(C(C)C)nc12,logP,[2],2.98
same,Ki,Translocator protein,> 500 nM
CCN(CC)C(=O)Cc1c(-c2ccc(OCC[18F])cc2)nn2c(C)cc(C)nc12 [DPA-714 F-18],metabolised at 0.2 h,[26],30%
CCN(CC)C(=O)Cc1c(-c2ccc(OCCF)cc2)nn2c(C)c(CC(C)=O)c(C)nc12,logP,[2],2.07
same,Ki,Translocator protein,252 nM
CCN(CC)C(=O)Cc1c(-c2ccc(OCCF)cc2)nn2c(C)c(C)c(C)nc12,logP,[2],2.47
same,Ki,Translocator protein,83 nM
CCN(CC)C(=O)Cc1c(-c2ccc(OC)cc2)nn2c(C)c(CC(C)=O)c(C)nc12,logP,[2],2.57
same,Ki,Translocator protein,201 nM
